According to ChEMBL document CHEMBL4024783, “Alkylated Piperazines and Piperazine-Azole Hybrids as Antifungal Agents” (J Med Chem, 2018):
≈ marks a conversion by molar mass, not a printed value.

Tests used:
[1] = system: Candida albicans; experiment: Antifungal activity against itraconazole and fluconazole susceptible Candida albicans ATCC MYA-2876 after 48 hrs by broth dilution method; type: functional; conditions: Candida albicans, ATCC MYA-2876, 48 h
[2] = system: Aspergillus terreus; experiment: Antifungal activity against Aspergillus terreus ATCC MYA-3633 after 48 hrs by broth dilution method; type: functional; conditions: Aspergillus terreus, ATCC MYA-3633, 48 h
In short: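 Molds tested per CLSI M38-A2. Spores were harvested from sporulating PDA cultures by filtering through glass wool and counted on a hemocytometer. Serial dilutions (0.03–31.3 µg/mL) were made in RPMI 1640 buffered to pH 7.0 with 0.165 M MOPS, final inoculum 5 × 10^5 CFU/mL.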

[3] = system: Candida albicans; experiment: Antifungal activity against itraconazole and fluconazole resistant Candida albicans ATCC MYA-1003 after 48 hrs by broth dilution method; type: functional; conditions: Candida albicans, ATCC MYA-1003, 48 h
In short: (§1)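 CLSI M27-A3 broth microdilution with minor modifications. Overnight YPD culture grown at 35 °C, 200 rpm, adjusted to OD600 0.12, diluted in RPMI 1640 buffered to pH 7.0 with 0.165 M MOPS to a final 1–2 × 10^3 CFU/mL. Test compounds at 0.015–31.3 µg/mL, 48 h at 35 °C, DMSO <1.25%. […] Triplicate.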

[4] = system: Candida albicans; experiment: Antifungal activity against itraconazole and fluconazole susceptible Candida albicans ATCC MYA-2310 after 48 hrs by broth dilution method; type: functional; conditions: Candida albicans, ATCC MYA-2310, 48 h
[5] = system: Candida albicans; experiment: Antifungal activity against Candida albicans ATCC 64124 after 48 hrs by broth dilution method; type: functional; conditions: Candida albicans, ATCC 64124, 48 h; in short: as §1
[6] = system: Aspergillus nidulans; experiment: Antifungal activity against Aspergillus nidulans ATCC 38163 after 48 hrs by broth dilution method; type: functional; conditions: Aspergillus nidulans, ATCC 38163, 48 h
In short: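 A. nidulans run per CLSI M38-A2. PDA spores were filtered through glass wool and counted by hemocytometer. Test range 0.03–31.3 µg/mL in MOPS-buffered RPMI 1640 (pH 7.0), final 5 × 10^5 CFU/mL.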

[7] = system: Candida albicans; experiment: Antifungal activity against itraconazole and fluconazole resistant Candida albicans ATCC 90819 after 48 hrs by broth dilution method; type: functional; conditions: Candida albicans, ATCC 90819, 48 h; in short: as §1
[8] = system: Candida albicans; experiment: Antifungal activity against Candida albicans ATCC 10231 after 48 hrs by broth dilution method; type: functional; conditions: ATCC 10231, 48 h
[9] = system: Aspergillus flavus; experiment: Antifungal activity against Aspergillus flavus ATCC MYA-3631 after 48 hrs by broth dilution method; type: functional; conditions: ATCC MYA-3631, 48 h
[10] = system: Candida parapsilosis; experiment: Antifungal activity against Candida parapsilosis ATCC 22019 after 48 hrs by broth dilution method; type: functional; conditions: Lodderomyces parapsilosis, ATCC 22019, 48 h
[11] = system: Candida albicans; experiment: Antifungal activity against itraconazole and fluconazole resistant Candida albicans ATCC MYA-1237 after 48 hrs by broth dilution method; type: functional; conditions: Candida albicans, ATCC MYA-1237, 48 h; in short: as §1
[12] = system: Pichia kudriavzevii; experiment: Antifungal activity against Candida krusei ATCC 6258 after 48 hrs by broth dilution method; type: functional; conditions: Pichia kudriavzevii, ATCC 6258, 48 h
In short: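 Yeasts tested per CLSI M27-A3 with minor changes. An overnight YPD culture (35 °C, 200 rpm) was adjusted to OD600 0.12 and diluted in MOPS-buffered RPMI 1640 (pH 7.0) to a final 1–2 × 10^3 CFU/mL. Compounds 0.015–31.3 µg/mL, DMSO <1.25%.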

[13] = system: Nakaseomyces glabratus; experiment: Antifungal activity against Candida glabrata ATCC 2001 after 48 hrs by broth dilution method; type: functional, CBS 138; conditions: Nakaseomyces glabratus, CBS 138, 48 h
[14] = Aqueous solubility of the compound; type: physicochemical; conditions: buffer
[15] = Solubility of the compound in DMSO; type: physicochemical

`CCCCCN1CCNCC1` showed an MIC [1] of over 200 µM, an MIC [2] of over 200 µM and an MIC [3] of over 200 µM. It also gave an MIC [4] of over 200 µM, an MIC [5] of over 200 µM and an MIC [6] of over 200 µM. It also gave an MIC [7] of over 200 µM, an MIC [8] of over 200 µM and an MIC [9] of over 200 µM. It also gave an MIC [10] of over 200 µM, an MIC [11] of over 200 µM and an MIC [12] of over 200 µM. It also gave an MIC [13] of over 200 µM.

Compound `CCCCCCCCCCCCCCN1CCN(CC(O)(Cn2cncn2)c2ccc(F)cc2F)CC1` (centres undefined) has an MIC [1] of 15 µM (≈ 7.8 µg/mL), an MIC [2] of 1.9 µM (≈ 0.987 µg/mL) and an MIC [3] of 3.8 µM (≈ 1.97 µg/mL). The MIC [4] was 7.5 µM (≈ 3.9 µg/mL), the MIC [5] was 60.2 µM (≈ 31.3 µg/mL) and the MIC [6] was 3.8 µM (≈ 1.97 µg/mL). It also gave an MIC [7] of 3.8 µM (≈ 1.97 µg/mL), an MIC [8] of 3.8 µM (≈ 1.97 µg/mL) and an MIC [9] of 0.9 µM (≈ 0.468 µg/mL). The MIC [10] was over 60.2 µM, the MIC [11] was 7.5 µM (≈ 3.9 µg/mL) and the MIC [12] was 1.9 µM (≈ 0.987 µg/mL). The MIC [13] was over 60.2 µM.

`CCCCCN1CCN(CC(O)(Cn2cncn2)c2ccc(F)cc2F)CC1` (centres undefined) gave an MIC [1] of over 79.5 µM, an MIC [2] of over 79.5 µM and an MIC [3] of over 79.5 µM. The MIC [4] was over 79.5 µM, the MIC [5] was over 79.5 µM and the MIC [6] was over 79.5 µM. For the same compound, the MIC [7] was 79.5 µM (≈ 31.3 µg/mL), the MIC [8] was over 79.5 µM and the MIC [9] was over 79.5 µM. It also gave an MIC [10] of 39.6 µM (≈ 15.6 µg/mL), an MIC [11] of over 79.5 µM and an MIC [12] of over 79.5 µM. The MIC [13] was over 79.5 µM.

Compound `CCCCCCCCCN1CCNCC1` has an MIC [1] of over 147 µM, an MIC [2] of over 147 µM and an MIC [3] of over 147 µM. The MIC [4] was 147 µM (≈ 31.3 µg/mL), the MIC [5] was over 147 µM and the MIC [6] was over 147 µM. It also gave an MIC [7] of 147 µM (≈ 31.3 µg/mL), an MIC [8] of 147 µM (≈ 31.3 µg/mL) and an MIC [9] of 147 µM (≈ 31.3 µg/mL). For the same compound, the MIC [10] was over 147 µM, the MIC [11] was 147 µM (≈ 31.3 µg/mL) and the MIC [12] was 147 µM (≈ 31.3 µg/mL). For the same compound, the MIC [13] was 147 µM (≈ 31.3 µg/mL).

For `CCCCCCCCCN1CCN(CC(O)(Cn2cncn2)c2ccc(F)cc2F)CC1` (centres undefined), the MIC [1] was 8.8 µM (≈ 3.96 µg/mL), the MIC [2] was 4.4 µM (≈ 1.98 µg/mL) and the MIC [3] was 35.2 µM (≈ 15.8 µg/mL). It also gave an MIC [4] of 35.2 µM (≈ 15.8 µg/mL), an MIC [5] of 17.6 µM (≈ 7.91 µg/mL) and an MIC [6] of 2.2 µM (≈ 0.989 µg/mL). For the same compound, the MIC [7] was 17.6 µM (≈ 7.91 µg/mL), the MIC [8] was 2.2 µM (≈ 0.989 µg/mL) and the MIC [9] was 1.1 µM (≈ 0.495 µg/mL). For the same compound, the MIC [10] was 0.55 µM (≈ 0.247 µg/mL), the MIC [11] was 35.2 µM (≈ 15.8 µg/mL) and the MIC [12] was 2.2 µM (≈ 0.989 µg/mL). The MIC [13] was 8.8 µM (≈ 3.96 µg/mL).

In the case of `CCCCCCCCCCN1CCNCC1`, the MIC [1] is reported as 68.9 µM (≈ 15.6 µg/mL), the MIC [2] is reported as 68.9 µM (≈ 15.6 µg/mL) and the MIC [3] is reported as 68.9 µM (≈ 15.6 µg/mL). For the same compound, the MIC [4] was 68.9 µM (≈ 15.6 µg/mL), the MIC [5] was 68.9 µM (≈ 15.6 µg/mL) and the MIC [6] was 68.9 µM (≈ 15.6 µg/mL). It also gave an MIC [7] of 68.9 µM (≈ 15.6 µg/mL), an MIC [8] of 68.9 µM (≈ 15.6 µg/mL) and an MIC [9] of 138 µM (≈ 31.3 µg/mL). For the same compound, the MIC [10] was 68.9 µM (≈ 15.6 µg/mL), the MIC [11] was 68.9 µM (≈ 15.6 µg/mL) and the MIC [12] was 34.5 µM (≈ 7.81 µg/mL). The MIC [13] was 34.5 µM (≈ 7.81 µg/mL).

`CCCCCCCCCCCCCN1CCN(CC(O)(Cn2cncn2)c2ccc(F)cc2F)CC1` (centres undefined) gave an MIC [1] of 3.9 µM (≈ 1.97 µg/mL), an MIC [2] of 1.9 µM (≈ 0.961 µg/mL) and an MIC [3] of 7.7 µM (≈ 3.89 µg/mL). The MIC [4] was 7.7 µM (≈ 3.89 µg/mL), the MIC [5] was 15.4 µM (≈ 7.79 µg/mL) and the MIC [6] was 1.9 µM (≈ 0.961 µg/mL). For the same compound, the MIC [7] was 3.9 µM (≈ 1.97 µg/mL), the solubility [14] was “Soluble” and the MIC [8] was 3.9 µM (≈ 1.97 µg/mL). For the same compound, the solubility [15] was “Soluble”, the MIC [9] was 1.9 µM (≈ 0.961 µg/mL) and the MIC [10] was under 0.47 µM. For the same compound, the MIC [11] was 7.7 µM (≈ 3.89 µg/mL), the MIC [12] was 1.9 µM (≈ 0.961 µg/mL) and the MIC [13] was 1.9 µM (≈ 0.961 µg/mL).

Work on `CCCCCCCCCCCN1CCN(CC(O)(Cn2cncn2)c2ccc(F)cc2F)CC1` (centres undefined) yielded an MIC [1] of 16.4 µM (≈ 7.83 µg/mL), an MIC [2] of 4.1 µM (≈ 1.96 µg/mL) and an MIC [3] of 32.8 µM (≈ 15.7 µg/mL). For the same compound, the MIC [4] was 32.8 µM (≈ 15.7 µg/mL), the MIC [5] was 32.8 µM (≈ 15.7 µg/mL) and the MIC [6] was 4.1 µM (≈ 1.96 µg/mL). For the same compound, the MIC [7] was 32.8 µM (≈ 15.7 µg/mL), the MIC [8] was 4.1 µM (≈ 1.96 µg/mL) and the MIC [9] was 4.1 µM (≈ 1.96 µg/mL). The MIC [10] was 0.5 µM (≈ 0.239 µg/mL), the MIC [11] was 32.8 µM (≈ 15.7 µg/mL) and the MIC [12] was 4.1 µM (≈ 1.96 µg/mL). It also gave an MIC [13] of 8.2 µM (≈ 3.92 µg/mL).

`CC[C@H](C)C[C@H](C)CCCCCCCCC(=O)N[C@H]1C[C@@H](O)[C@@H](NCCN)NC(=O)[C@@H]2[C@@H](O)CCN2C(=O)[C@H]([C@H](O)CCN)NC(=O)[C@H]([C@H](O)[C@@H](O)c2ccc(O)cc2)NC(=O)[C@@H]2C[C@@H](O)CN2C(=O)[C@H]([C@@H](C)O)NC1=O` [CASPOFUNGIN] gave an MIC [1] of 0.05 µM (≈ 0.0547 µg/mL), an MIC [2] of over 25.8 µM and an MIC [3] of 0.4 µM (≈ 0.437 µg/mL). The MIC [4] was 0.1 µM (≈ 0.109 µg/mL), the MIC [5] was 0.2 µM (≈ 0.219 µg/mL) and the MIC [6] was over 25.8 µM. The MIC [7] was 0.1 µM (≈ 0.109 µg/mL), the MIC [8] was 0.8 µM (≈ 0.875 µg/mL) and the MIC [9] was over 25.8 µM. It also gave an MIC [10] of 1.6 µM (≈ 1.75 µg/mL), an MIC [11] of 0.2 µM (≈ 0.219 µg/mL) and an MIC [12] of 0.4 µM (≈ 0.437 µg/mL). The MIC [13] was 0.05 µM (≈ 0.0547 µg/mL).
